# Experimental data reported in ChEMBL document CHEMBL1177718, “Phosphoramidate ProTides of 2'-C-methylguanosine as highly potent inhibitors of hepatitis C virus. Study of their in vitro and in vivo properties” (J Med Chem, 2010).
# How the values were obtained:
# [1] = Metabolic stability in human intestine S9 fraction assessed as compound remaining at 10 uM after 30 mins by HPLC analysis in presence of NADP; type: ADME, tissue-based; details: read-out: Stability
# [2] = Metabolic stability in human liver S9 fraction assessed as compound remaining at 10 uM after 30 mins by HPLC analysis in absence of NADP; type: ADME, subcellular; details: read-out: Stability
# [3] = Metabolic stability in dog intestine S9 fraction assessed as compound remaining at 10 uM after 60 mins by HPLC analysis in absence of NADP; type: ADME, tissue-based, Canis lupus familiaris; details: read-out: Stability
# How it was run: (§1)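 Liver or intestinal S9 at final 1 mg/mL in 50 mM potassium phosphate, with or without NADPH-regenerating system (1.3 mM NADP, 3.3 mM glucose-6-phosphate, 0.4 U/mL G6PDH, 3.3 mM MgCl₂); 10 min preincubation at 37 °C; compound at final 10 μM; samples at start and 60 min quenched in cold acetonitrile, centrifuged, HPLC; % parent remaining.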
# [4] = Metabolic stability in dog intestine S9 fraction assessed as compound remaining at 10 uM after 60 mins by HPLC analysis in presence of NADP; type: ADME, tissue-based, Canis lupus familiaris; details: read-out: Stability; how it was run: as §1
# Hepatitis C virus = experiment: Antiviral activity against HCV1b infected in human HuH7 cells assessed as inhibition of viral replication after 48 hrs by luciferase reporter gene assay; type: functional, organism-based, Hepacivirus hominis; details: genotype 1b, Huh-7, 48 h
# How it was run: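 Huh7 cells carrying genotype 1b bicistronic subgenomic replicon, seeded 2 × 10⁴/well without G-418; compounds added 18-24 h later, 48 h exposure; 3× or 4× serial dilutions over 0.0001-10 μM in triplicate/quadruplicate; Renilla luciferase read-out versus untreated cells; EC₅₀ by four-parameter sigmoidal nonlinear regression; at least three independent assays.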
# [5] = Metabolic stability in mouse plasma assessed as compound remaining at 1 ug/ml after 30 mins; type: ADME, cell-free; details: read-out: Stability
# [6] = Cytotoxicity against human HuH7 cells after 72 hrs by celltiter-glo assay; type: cell-based, Huh-7
# How it was run: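 Replicon 1b Huh7 cells seeded 2 × 10⁴/well; after 24 h, 11 serial 2× dilutions from 100 μM (three repeats each) with no-compound control; 72 h at 37 °C, CO₂, log-phase growth; viability by CellTiter-Glo luminescence; CC₅₀ = concentration giving 50% signal.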
# [7] = Metabolic stability in human liver S9 fraction assessed as compound remaining at 10 uM after 30 mins by HPLC analysis in presence of NADP; type: ADME, subcellular; details: read-out: Stability
# [8] = Metabolic stability in dog liver S9 fraction assessed as compound remaining at 10 uM after 60 mins by HPLC analysis in presence of NADP; type: ADME, subcellular, Canis lupus familiaris; details: read-out: Stability; how it was run: as §1
# [9] = Metabolic stability in human intestine S9 fraction assessed as compound remaining at 10 uM after 30 mins by HPLC analysis in absence of NADP; type: ADME, tissue-based; details: read-out: Stability
# [10] = Metabolic stability in dog liver S9 fraction assessed as compound remaining at 10 uM after 60 mins by HPLC analysis in absence of NADP; type: ADME, subcellular, Canis lupus familiaris; details: read-out: Stability; how it was run: as §1
# [11] = Metabolic stability in human liver S9 fraction assessed as compound remaining at 10 uM after 60 mins by HPLC analysis in absence of NADP; type: ADME, subcellular; details: read-out: Stability; how it was run: as §1
# [12] = Metabolic stability in rat liver S9 fraction assessed as compound remaining at 10 uM after 60 mins by HPLC analysis in presence of NADP; type: ADME, subcellular; details: read-out: Stability
# How it was run: (§2)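 Rat liver or intestinal S9 at 1 mg/mL final in 50 mM potassium phosphate, with or without NADPH-regenerating system (final 1.3 mM NADP, 3.3 mM glucose-6-phosphate, 0.4 U/mL G6P dehydrogenase, 3.3 mM MgCl2). Preincubated 10 min at 37 °C with shaking, started with compound at 10 μM final. Samples taken at 0 and 60 min, quenched in cold acetonitrile, centrifuged, and parent disappearance measured by HPLC.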
# [13] = Metabolic stability in cynomolgus monkey liver S9 fraction assessed as compound remaining at 10 uM after 60 mins by HPLC analysis in presence of NADP; type: ADME, subcellular, Macaca fascicularis; details: read-out: Stability; how it was run: as §1
# [14] = Metabolic stability in human intestine S9 fraction assessed as compound remaining at 10 uM after 60 mins by HPLC analysis in absence of NADP; type: ADME, tissue-based; details: read-out: Stability; how it was run: as §1
# [15] = Metabolic stability in rat liver S9 fraction assessed as compound remaining at 10 uM after 60 mins by HPLC analysis in absence of NADP; type: ADME, subcellular; details: read-out: Stability; how it was run: as §2
# [16] = Metabolic stability in cynomolgus monkey intestine S9 fraction assessed as compound remaining at 10 uM after 60 mins by HPLC analysis in absence of NADP; type: ADME, tissue-based, Macaca fascicularis; details: read-out: Stability; how it was run: as §1
# [17] = Metabolic stability in rat intestine S9 fraction assessed as compound remaining at 10 uM after 60 mins by HPLC analysis in absence of NADP; type: ADME, tissue-based; details: read-out: Stability; how it was run: as §2
# [18] = Metabolic stability in human liver S9 fraction assessed as compound remaining at 10 uM after 60 mins by HPLC analysis in presence of NADP; type: ADME, subcellular; details: read-out: Stability; how it was run: as §1
# [19] = Metabolic stability in human intestine S9 fraction assessed as compound remaining at 10 uM after 60 mins by HPLC analysis in presence of NADP; type: ADME, tissue-based; details: read-out: Stability; how it was run: as §1
# [20] = Metabolic stability in cynomolgus monkey intestine S9 fraction assessed as compound remaining at 10 uM after 60 mins by HPLC analysis in presence of NADP; type: ADME, tissue-based, Macaca fascicularis; details: read-out: Stability; how it was run: as §1
# [21] = Metabolic stability in cynomolgus monkey liver S9 fraction assessed as compound remaining at 10 uM after 60 mins by HPLC analysis in absence of NADP; type: ADME, subcellular, Macaca fascicularis; details: read-out: Stability; how it was run: as §1
# [22] = Metabolic stability in rat intestine S9 fraction assessed as compound remaining at 10 uM after 60 mins by HPLC analysis in presence of NADP; type: ADME, tissue-based; details: read-out: Stability; how it was run: as §2
# Liver [23] = experiment: Dose normalized AUC in ICR mouse liver at 50 mg/kg, po by LC-MS/MS analysis; type: ADME, organism-based; set-up: dose 50 mg/kg, route oral; details: in vivo
# Liver [24] = experiment: AUC (0 to 6 hrs) in ICR mouse liver at 50 mg/kg, po by LC-MS/MS analysis; type: ADME, organism-based; set-up: time < 6 hr, dose 50 mg/kg, route oral; details: in vivo
# Plasma = experiment: Dose normalized AUC in ICR mouse plasma at 50 mg/kg, po by LC-MS/MS analysis; type: ADME, organism-based; set-up: dose 50 mg/kg, route oral; details: in vivo
# [25] = Cmax in ICR mouse plasma at 50 mg/kg, po by LC-MS/MS analysis; type: ADME, organism-based; set-up: dose 50 mg/kg, route oral
# [26] = Metabolic stability in dog plasma assessed as compound remaining at 1 ug/ml after 30 mins; type: ADME, cell-free, Canis lupus familiaris; details: read-out: Stability
# How it was run: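 Duplicate incubations; compound at final 1 μg/mL in plasma preincubated and kept at […]; samples taken at 30 or 240 min, quenched with ice-cold acetonitrile, centrifuged, supernatant diluted with water; parent quantified by LC-MS/MS (Polar-RP column, formic acid water/acetonitrile gradient, positive ion mode); % remaining reported.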
# Homo sapiens = organism: Homo sapiens; experiment: Metabolic stability in human plasma assessed as compound remaining at 1 ug/ml after 30 mins
Structure (SMILES),EC50 (Hepatitis C virus) [nM],"remaining at 0.5 h, 1 ug/ml [5] [%]","remaining at 1 h, 10 µM [3] [%]","remaining at 1 h, 10 µM [4] [%]",CC50 at 72 h [6] [nM],"remaining at 1 h, 10 µM [8] [%]","remaining at 1 h, 10 µM [10] [%]","remaining at 1 h, 10 µM [11] [%]","remaining at 1 h, 10 µM [12] [%]","remaining at 1 h, 10 µM [13] [%]","remaining at 1 h, 10 µM [14] [%]","remaining at 1 h, 10 µM [15] [%]","remaining at 1 h, 10 µM [16] [%]","remaining at 1 h, 10 µM [17] [%]","remaining at 1 h, 10 µM [18] [%]","remaining at 1 h, 10 µM [19] [%]","remaining at 1 h, 10 µM [20] [%]","remaining at 1 h, 10 µM [21] [%]","remaining at 1 h, 10 µM [22] [%]",AUC (Liver [23]) [ng·h/g],further results
C[C@H](NP(=O)(OC[C@H]1O[C@@H](n2cnc3c(=O)[nH]c(N)nc32)[C@](C)(O)[C@@H]1O)Oc1cccc2ccccc12)C(=O)OCC(C)(C)C (some centres not stated),57,0.3,56,42,> 100000,49,87,59,5,16,49,31,68,86,7,28,20,88,57,32,AUC (Liver [24]): 1584 ng·h/g; AUC (Plasma): 38 ng·h/mL; Cmax [25]: 262 ng/mL
COC(=O)[C@H](C)NP(=O)(OC[C@H]1O[C@@H](n2cnc3c(=O)[nH]c(N)nc32)[C@](C)(O)[C@@H]1O)Oc1cccc2ccccc12 (some centres not stated),210,1.7,54,50,> 50000,67,85,40,,,63,,,,20,60,,,,,
CC(C)[C@H](NP(=O)(OC[C@H]1O[C@@H](n2cnc3c(=O)[nH]c(N)nc32)[C@](C)(O)[C@@H]1O)Oc1cccc2ccccc12)C(=O)OCc1ccc(Cl)cc1 (some centres not stated),620,94,,,,,,,,,,,,,,,,,,18,"AUC (Liver [24]): 920 ng·h/g; remaining at 0.5 h, 1 ug/ml [26]: 89%; AUC (Plasma): 88 ng·h/mL; remaining at 0.5 h, 1 ug/ml (Homo sapiens): 95%; Cmax [25]: 339 ng/mL"

# More lines, main results first:
EC50 (Hepatitis C virus) [nM],"remaining at 0.5 h, 1 ug/ml [5] [%]",Structure (SMILES),"remaining at 1 h, 10 µM [3] [%]","remaining at 1 h, 10 µM [4] [%]",CC50 at 72 h [6] [nM],"remaining at 1 h, 10 µM [8] [%]","remaining at 1 h, 10 µM [10] [%]","remaining at 1 h, 10 µM [11] [%]","remaining at 1 h, 10 µM [12] [%]","remaining at 1 h, 10 µM [13] [%]","remaining at 1 h, 10 µM [14] [%]","remaining at 1 h, 10 µM [15] [%]","remaining at 1 h, 10 µM [16] [%]","remaining at 1 h, 10 µM [17] [%]","remaining at 1 h, 10 µM [18] [%]","remaining at 1 h, 10 µM [19] [%]","remaining at 1 h, 10 µM [20] [%]","remaining at 1 h, 10 µM [21] [%]","remaining at 1 h, 10 µM [22] [%]",AUC (Liver [23]) [ng·h/g],further results
120,2,CC(C)C[C@H](NP(=O)(OC[C@H]1O[C@@H](n2cnc3c(=O)[nH]c(N)nc32)[C@](C)(O)[C@@H]1O)Oc1cccc2ccccc12)C(=O)OCc1ccccc1 (some centres not stated),33,12,> 50000,14,48,,,,,,,,,,,,,,"remaining at 0.5 h, 10 µM [1]: 8%; remaining at 0.5 h, 10 µM [2]: 44%; remaining at 0.5 h, 10 µM [7]: 0%; remaining at 0.5 h, 10 µM [9]: 28%"
170,14,CC(C)OC(=O)[C@H](C)NP(=O)(OC[C@H]1O[C@@H](n2cnc3c(=O)[nH]c(N)nc32)[C@](C)(O)[C@@H]1O)Oc1cccc2ccccc12 (some centres not stated),68,66,> 100000,81,91,41,25,0,85,28,87,76,27,65,48,86,77,,
